Data reported in ChEMBL document CHEMBL4196022, “Alkynyl-containing phenylthiazoles: Systemically active antibacterial agents effective against methicillin-resistant Staphylococcus aureus (MRSA)” (Eur J Med Chem, 2018).
Values after ≈ are worked out from the molar mass of the structure shown. Active and inactive are the calls of the source. The calls are words filed in the database; no cut-off is given here.

Tests used:
[1] = system: Staphylococcus aureus; test: Inhibition of UPPS/UPPP in vancomycin-resistant Staphylococcus aureus VRS10 assessed as potentiation of vancomycin-induced antibacterial activity by measuring fold reduction in vancomycin MIC at 0.5 times MIC preincubated for 30 mins followed by vancomycin addition measured after 20 to 22 hrs by broth microdilution assay relative to control
In short: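 VRS10 suspension pre-exposed to compound at ½ × MIC for 30 min at room temperature. […] Incubation at 37 °C for 20–22 h before the MIC was read; untreated bacteria served as control.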

[2] = system: Staphylococcus aureus; test: Ratio of MBC to MIC for vancomycin-resistant Staphylococcus aureus VRS12; assay type: functional
In short: (§1)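 MBC/MIC ratio. […] MBC by plating no-growth wells onto tryptic soy agar at 37 °C for at least 18 h; taken as the concentration giving 99.9% growth inhibition.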

[3] = system: Staphylococcus aureus; test: Antibacterial activity against methicillin-resistant Staphylococcus aureus USA300 after 20 hrs by broth microdilution assay; assay type: functional; details: USA300, 20 h
In short: (§2)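 Broth microdilution per CLSI in cation-adjusted Mueller Hinton broth. Compounds serially diluted, in triplicate. Incubation at 37 °C for at least 20 hours. MIC taken as the lowest concentration with no visible bacterial growth.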

[4] = system: Staphylococcus aureus; test: Antibacterial activity against vancomycin-resistant Staphylococcus aureus VRS11a after 20 hrs by broth microdilution assay; assay type: functional; in short: as §2
[5] = system: Staphylococcus aureus; test: Potency index, ratio of vancomycin MIC to compound MIC for antibacterial activity against vancomycin-resistant Staphylococcus aureus VRS11a; assay type: functional
[6] = system: Staphylococcus aureus; test: Ratio of MBC to MIC for methicillin-resistant Staphylococcus aureus USA300; assay type: functional; in short: as §1
[7] = system: Staphylococcus aureus; test: Ratio of MBC to MIC for vancomycin-resistant Staphylococcus aureus VRS11a; assay type: functional; in short: as §1
[8] = system: Staphylococcus aureus; test: Antibacterial activity against vancomycin-resistant Staphylococcus aureus VRS12 after 20 hrs by broth microdilution assay; assay type: functional; details: VRS12, 20 h; in short: as §2
[9] = system: Staphylococcus aureus; test: Antibacterial activity against methicillin-resistant Staphylococcus aureus NRS107 after 20 hrs by broth microdilution assay; assay type: functional; details: NRS107, 20 h; in short: as §2
[10] = system: Staphylococcus aureus; test: Antibacterial activity against methicillin-resistant Staphylococcus aureus NRS119 after 20 hrs by broth microdilution assay; assay type: functional; details: NRS119, 20 h; in short: as §2
[11] = system: Staphylococcus aureus; test: Ratio of MBC to MIC for vancomycin-resistant Staphylococcus aureus VRS10; assay type: functional; in short: as §1
[12] = system: Staphylococcus aureus; test: Bactericidal activity against methicillin resistant vancomycin-resistant Staphylococcus aureus VRS12 up to 18 hrs by broth microdilution assay; assay type: functional; details: VRS12, 18 h, read-out: MBC99.9
In short: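 MBC set up from the MIC plates. Aliquots from wells with no growth spotted onto tryptic soy agar and incubated at 37 °C for at least 18 hours. MBC taken as the lowest concentration giving 99.9% inhibition of bacterial growth.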

[13] = system: Staphylococcus aureus; test: Bactericidal activity against methicillin-resistant Staphylococcus aureus USA300 up to 18 hrs by broth microdilution assay; assay type: functional; details: USA300, 18 h, read-out: MBC99.9
[14] = system: Staphylococcus aureus; test: Bactericidal activity against methicillin-resistant Staphylococcus aureus NRS119 up to 18 hrs by broth microdilution assay; assay type: functional; details: NRS119, 18 h, read-out: MBC99.9
[15] = system: Staphylococcus aureus; test: Bactericidal activity against methicillin-resistant Staphylococcus aureus NRS107 up to 18 hrs by broth microdilution assay; assay type: functional; details: NRS107, 18 h, read-out: MBC99.9
[16] = system: Staphylococcus aureus; test: Bactericidal activity against methicillin resistant vancomycin-resistant Staphylococcus aureus VRS11a up to 18 hrs by broth microdilution assay; assay type: functional; details: read-out: MBC99.9
[17] = system: Staphylococcus aureus; test: Ratio of MBC to MIC for methicillin-resistant Staphylococcus aureus NRS123 (USA400); assay type: functional; in short: as §1
[18] = Selectivity index, ratio of toxic concentration for human HRT18 cells to MIC for methicillin-resistant Staphylococcus aureus; assay type: toxicity; details: read-out: Selectivity Index
[19] = system: Staphylococcus aureus; test: Antibacterial activity against vancomycin-resistant Staphylococcus aureus VRS10 after 20 hrs by broth microdilution assay; assay type: functional; details: VRS10, 20 h; in short: as §2
[20] = system: Staphylococcus aureus; test: Bactericidal activity against methicillin resistant Staphylococcus aureus NRS123 (USA400) up to 18 hrs by broth microdilution assay; assay type: functional; details: read-out: MBC99.9
[21] = system: HRT-18 cell line; test: Cytotoxicity against human HRT18 cells assessed as reduction in cell viability up to 32 ug/ml after 2 hrs by MTS assay; assay type: cell-based; details: hrt-18, 2 h
[22] = system: Staphylococcus aureus; test: Potency index, ratio of vancomycin MIC to compound MIC for antibacterial activity against vancomycin-resistant Staphylococcus aureus VRS12; assay type: functional
[23] = system: Staphylococcus aureus; test: Ratio of MBC to MIC for methicillin-resistant Staphylococcus aureus NRS119; assay type: functional; in short: as §1
[24] = system: Staphylococcus aureus; test: Potency index, ratio of vancomycin MIC to compound MIC for antibacterial activity against vancomycin-resistant Staphylococcus aureus VRS10; assay type: functional
[25] = system: Staphylococcus aureus; test: Antibacterial activity against methicillin-resistant Staphylococcus aureus NRS123 (USA400) after 20 hrs by broth microdilution assay; assay type: functional; in short: as §2
[26] = system: Staphylococcus aureus; test: Bactericidal activity against methicillin resistant vancomycin-resistant Staphylococcus aureus VRS10 up to 18 hrs by broth microdilution assay; assay type: functional; details: VRS10, 18 h, read-out: MBC99.9
[27] = system: Staphylococcus aureus; test: Ratio of MBC to MIC for methicillin-resistant Staphylococcus aureus NRS107; assay type: functional; in short: as §1
[28] = system: Mus musculus; test: Toxicity in wounded skin area of Balb/c mouse infected with methicillin-resistant Staphylococcus aureus USA300 at 2% administered topically twice daily for 5 consecutive days measured 12 hrs post last dose; assay type: organism-based; details: in vivo, topical_or_ocular
In short: (§3)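 Female Balb/c mice, 8 weeks old, n=5 per group. Intradermal injection of 40 μL of 1.32×10^9 CFU/mL USA300; a wound formed by ~66 h. Treated topically with a 2% suspension in petroleum jelly twice daily for 5 days; the vehicle group served as control. Wounds excised 12 h after the last dose, homogenized in PBS and plated on mannitol salt agar; sites also observed for redness and swelling.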

[29] = system: Mus musculus; test: Induction of inflammation in Balb/c mouse infected with methicillin-resistant Staphylococcus aureus USA300 assessed as swelling around wounded skin area at 2% administered topically twice daily for 5 consecutive days measured 12 hrs post last dose; assay type: organism-based; details: in vivo, topical_or_ocular; in short: as §3
[30] = system: Staphylococcus aureus; test: Antibacterial activity against methicillin-resistant Staphylococcus aureus USA300 in Balb/c mouse skin infection model assessed as reduction in bacterial burden in wounded skin area at 2% administered topically twice daily for 5 consecutive days measured 12 hrs post last dose relative to control; assay type: functional; design: scale not given: the % may be the effect or the level left; in short: as §3
[31] = system: Mus musculus; test: Induction of inflammation in Balb/c mouse infected with methicillin-resistant Staphylococcus aureus USA300 assessed as redness around wounded skin area at 2% administered topically twice daily for 5 consecutive days measured 12 hrs post last dose relative to control; assay type: organism-based; details: in vivo, topical_or_ocular; in short: as §3
[32] = system: J774; test: Cytotoxicity against mouse J774 cells assessed as reduction in cell viability up to 16 ug/ml after 24 hrs by MTS assay; assay type: cell-based; details: j774, 24 h
In short: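 J774 murine macrophages were grown in DMEM with 10% FBS at 37 °C, 5% CO2. Compounds were tested at 8, 16 and 32 μg/mL in triplicate for 24 h, with a DMSO-matched control. MTS was added for 4 h and absorbance read at 490 nm. Viability is given as % of DMSO control (mean ± SD); Student t-test with Holm-Sidak test.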

[33] = system: Staphylococcus aureus; test: Antibacterial activity against methicillin-resistant Staphylococcus aureus NRS123 (USA400) infected in mouse J774 cells at 16 ug/ml after 24 hrs; assay type: functional, organism-based
In short: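 J774 macrophages grown in DMEM with 10% FBS at 37 °C, 5% CO2. Infected with USA400 at MOI ~100:1 for 1 h, then washed with gentamicin 50 μg/mL. Treated in triplicate wells for 24 h, washed with gentamicin again and lysed with 0.1% Triton X-100. Lysate plated on tryptic soy agar for 18–22 h; CFU/mL counted.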

[34] = system: Staphylococcus aureus; test: Bactericidal activity against methicillin-resistant Staphylococcus aureus USA300 at 4 times MIC after 24 hrs by time kill assay; assay type: functional, organism-based
[35] = system: Staphylococcus aureus; test: Bactericidal activity against methicillin-resistant Staphylococcus aureus NRS123 (USA400) at 4 times MIC after 24 hrs by time kill assay; assay type: functional, organism-based
[36] = system: Staphylococcus aureus; test: Antibacterial activity against methicillin-resistant Staphylococcus aureus USA300 infected in Caenorhabditis elegans AU37 assessed as reduction in bacterial burden at 20 ug/ml after 18 hrs relative to control; assay type: functional; design: scale not given: the % may be the effect or the level left
In short: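 L4-stage C. elegans AU37 infected on USA300 lawns for 6 h and washed with M9 buffer. 25–30 worms per well exposed to 20 μg/mL for 18 h, in triplicate. Worms then lysed and plated on TSA with 5 μg/mL nalidixic acid for 17 h at 37 °C. CFU per worm expressed as % reduction versus PBS.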

SMILES | Ratio [2] | MIC [4] | Ratio [5] | Ratio [6] | Ratio [7] | MIC [8] | MIC [9] | MIC [10] | Ratio [11] | MBC [12] | MBC [13] | MBC [14] | MBC [16] | selectivity ratio [18] | MIC [19] | MBC [20] | Activity [21] | Ratio [22] | Ratio [23] | Ratio [24] | further results
C/C(=N\NC(=N)N)c1sc(-c2ccc(C#Cc3ccccc3)cc2)nc1C | <=3 | 1 µg/mL (≈ 2.68 µM) | >100 | <=3 | <=3 | 2 µg/mL (≈ 5.35 µM) | 2 µg/mL (≈ 5.35 µM) | 1 µg/mL (≈ 2.68 µM) | <=3 | 2 µg/mL (≈ 5.35 µM) | 1 µg/mL (≈ 2.68 µM) | 2 µg/mL (≈ 5.35 µM) | 2 µg/mL (≈ 5.35 µM) | 7 to 31 | 1 µg/mL (≈ 2.68 µM) | 4 µg/mL (≈ 10.7 µM) | Non-Toxic | 8 | <=3 | >100 | fold change (FC) [1]: 512; MIC [3]: 1 µg/mL (≈ 2.68 µM); MBC [15]: 2 µg/mL (≈ 5.35 µM); Ratio ([17]; read-out: Ratio): 4; MIC [25]: 1 µg/mL (≈ 2.68 µM); MBC [26]: 2 µg/mL (≈ 5.35 µM); Ratio [27]: <=3
CC(=O)O[C@H]1C[C@@]2(C)[C@@H](C[C@@H](O)[C@H]3[C@@]4(C)CC[C@@H](O)[C@@H](C)[C@@H]4CC[C@@]32C)/C1=C(\CCC=C(C)C)C(=O)O [FUSIDIC ACID] | – | – | – | – | – | – | – | – | – | – | – | – | – | – | – | – | – | – | – | – | Activity [28]: Non-Toxic; Activity [29]: Non-Toxic; Activity [30]: 78%; Activity [31]: Non-Toxic
CCCCCC#Cc1ccc(-c2nc(C)c(/C(C)=N/NC(=N)N)s2)cc1 | <=3 | 1 µg/mL (≈ 2.72 µM) | >100 | <=3 | <=3 | 2 µg/mL (≈ 5.44 µM) | 2 µg/mL (≈ 5.44 µM) | 2 µg/mL (≈ 5.44 µM) | <=3 | 2 µg/mL (≈ 5.44 µM) | 4 µg/mL (≈ 10.9 µM) | 2 µg/mL (≈ 5.44 µM) | 2 µg/mL (≈ 5.44 µM) | 7 to 31 | 2 µg/mL (≈ 5.44 µM) | 2 µg/mL (≈ 5.44 µM) | Non-Toxic | 8 | <=3 | >100 | Activity [32]: Non-Toxic; Activity [28]: Non-Toxic; Activity [29]: Non-Toxic; Activity [30]: 71%; Activity [33]: Active; Activity [31]: Non-Toxic; Ratio [17]: <=3; Activity [34]: Active; Activity [35]: Active; MIC [25]: 2 µg/mL (≈ 5.44 µM); MBC [26]: 2 µg/mL (≈ 5.44 µM); Activity [36]: 90%; Ratio [27]: <=3
